Article PMC4618637 (Pharmacology Research & Perspectives, 2015)
Like-named read-outs stand apart in the source and are kept apart here. Values belong to the molecule of their own block, whether it stands above or below them.

Legend:
[1] = format: in vivo; details: human ileal effluent 4 h after 5 g TU-100 oral
In short: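 Subjects were 10 ileostomy patients (2 male, 8 female), with stoma made at least 2 weeks prior and normal small intestine by enteroscopy. Those given kampo medicine within 4 weeks were excluded. A new bag was fitted, then 5 g TU-100 drug product (0.42 g drug substance) was taken, followed by an unrestricted breakfast. Effluent was collected at 4 h and frozen at −80°C. Liquid–liquid extraction used pH 5.0 ammonium acetate/PEG, methanol and internal standard, with or without β-glucuronidase (final 0.1 U/μL, 37°C), before LC-MS/MS. Results were expressed as % of ingested amount.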

[2] = format: in vivo, rat; details: for Effect of β-glucuronidase treatment on blood concentrations: rat blood, data not shown
In short: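 Male Sprague Dawley rats (7 weeks, 274.2–317.7 g) were fasted 16 h and had jugular vein catheters placed 2 days earlier. Single oral TU-100 drug substance was given at 0.3 g/kg with 2.4 g/kg maltose (n = 5), or 0.9 g/kg with 7.2 g/kg maltose for 6G/6S. Plasma was taken at 0.083–24 h and analysed by LC-MS/MS after acetonitrile/methanol precipitation with internal standard. Cmax observed; AUC0–last; t1/2 = ln2/ke.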

[3] = Recovery of TU-100 ingredients in small intestinal luminal contents; format: in vivo, rat; details: for Effect of β-glucuronidase treatment on luminal amounts: rat small intestinal contents
In short: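 Fasted male Sprague Dawley rats (n = 3 per time) were killed 0.083–4 h after oral TU-100 with maltose. The small intestine was ligated into quarters (sites 1–4, oral to anal), and contents were collected with cold water to 10 mL and stored at −80°C. Aliquots, with or without β-glucuronidase (final 0.1 U/μL, pH 6.0, 37°C), were mixed with HBSS/30% acetonitrile and internal standard, then analysed by LC-MS/MS. Amount per site was expressed as % of dosed ingredient; mean ± SD.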

[4] = Portal blood pharmacokinetics of TU-100 ingredients after single oral TU-100; format: in vivo, rat
In short: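 Purchased male Sprague Dawley rats with hepatic portal vein catheters were fasted 16 h. They received oral TU-100 drug substance at 0.3 g/kg plus 2.4 g/kg maltose (n = 5). Portal plasma was sampled at 0.083, 0.25, 0.5, 1, 2, 4, 8 and 24 h and stored at −80°C. Samples were protein-precipitated with internal standard, optionally treated with β-glucuronidase (final 0.1 U/μL, pH 6.0, 37°C), then run on LC-MS/MS. Cmax and tmax were observed; AUC0–last was taken to the last detected time; values mean ± SD.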

[5] = isotope-labeled 6S administered orally; ref Asami et al. [2010]; cited from earlier work
[6] = male, Sprague Dawley, rat, plasma from peripheral blood, po, 0.9 g/kg
[7] = male, Sprague Dawley, rat, plasma from portal blood, po, 0.3 g/kg
[8] = male, Sprague Dawley, rat, plasma from peripheral blood, po, 0.3 g/kg
[9] = site 3 and 4, at 30 min and 1 h (Fig. 2)
[10] = site 4, at 2 h and 4 h (Fig. 2)
[11] = rat peripheral blood, oral TU-100 0.3 g/kg, untreated, mean ± SD, n = 5
[12] = all sites, all rats, all time points, data not shown

SMILES: CC(C)=CCC[C@](C)(O[C@@H]1O[C@H](CO[C@@H]2O[C@H](CO)[C@@H](O)[C@H](O)[C@H]2O)[C@@H](O)[C@H](O)[C@H]1O)[C@H]1CC[C@]2(C)[C@@H]1[C@H](O)C[C@@H]1[C@@]3(C)CC[C@H](O[C@@H]4O[C@H](CO)[C@@H](O)[C@H](O)[C@H]4O[C@@H]4O[C@H](CO)[C@@H](O)[C@H](O)[C@H]4O)C(C)(C)[C@@H]3CC[C@]12C [Rb1, ginsenoside Rb1]
% of ingested TU-100, Max ([1]; β-glucuronidase treatment −): 77.5%
% of ingested TU-100, Median ([1]; β-glucuronidase treatment −): 59.1%
Tmax ([2]; male, Sprague Dawley, rat, plasma (peripheral and portal blood), oral, 0.3 g/kg): ~4 h
AUC [2, 8]: 34.3 ± 12 ng·h/mL
AUC(0-t) [2, 8]: 34.3 ± 12 ng·h/mL
Cmax [2, 8]: 2.12 ± 0.759 ng/mL
Tmax [2, 8]: 4.8 ± 1.79 h
Effect of β-glucuronidase treatment on blood concentrations [2]: no effect
Effect of β-glucuronidase treatment on luminal amounts [3]: did not have a significant effect
Level in luminal contents as % of the ingested amount [3, 9]: around 10%
Level in luminal contents as % of the ingested amount [3, 10]: ~50%
AUC [4, 7]: 28.7 ± 6.29 ng·h/mL
AUC(0-t) [4, 7]: 28.7 ± 6.29 ng·h/mL
Cmax [4, 7]: 2.1 ± 1.13 ng/mL
Tmax [4, 7]: 6 ± 2.31 h

SMILES: C/C=C/C=C/C=C\CC/C=C/C(=O)NCC(C)(C)O [HAS, hydroxy-α-sanshool]
% of ingested TU-100, Max ([1]; β-glucuronidase treatment −): 0.4%
% of ingested TU-100, Median ([1]; β-glucuronidase treatment −): B.L.Q
Effect of β-glucuronidase treatment on blood concentrations [2]: no effect
AUCall [2, 11]: 951 ± 264 ng·h/mL
AUClast [2, 11]: 951 ± 264 ng·h/mL
Cmax [2, 11]: 778 ± 276 ng/mL
Tmax [2, 11]: 0.283 ± 0.209 h
t1/2 [2, 11]: 3.01 ± 2.90 h
Time for blood concentration to reach almost 0 ([2]; rat portal and peripheral blood): ≤ 5 h
Level in luminal contents as % of the ingested amount [3, 12]: < 1%
Level in small intestinal luminal contents [3, 12]: below 10 μg/site

SMILES: C/C=C/C=C/C=C/CC/C=C/C(=O)NCC(C)(C)O [HBS, hydroxy-β-sanshool]
% of ingested TU-100, Median ([1]; β-glucuronidase treatment −): B.L.Q
Effect of β-glucuronidase treatment on blood concentrations [2]: no effect
Level in luminal contents as % of the ingested amount [3, 12]: < 1%
Level in small intestinal luminal contents [3, 12]: below 10 μg/site

SMILES: CC(C)=CCC[C@](C)(O[C@@H]1O[C@H](CO)[C@@H](O)[C@H](O)[C@H]1O)[C@H]1CC[C@]2(C)[C@@H]1[C@H](O)C[C@@H]1[C@@]3(C)CC[C@H](O)C(C)(C)[C@@H]3[C@@H](O[C@@H]3O[C@H](CO)[C@@H](O)[C@H](O)[C@H]3O)C[C@]12C [Rg1, ginsenoside Rg1]
% of ingested TU-100, Max ([1]; β-glucuronidase treatment −): 114.0%
% of ingested TU-100, Median ([1]; β-glucuronidase treatment −): 91.5%
Blood concentrations ([2]; rat blood after oral TU-100): too low to obtain reliable data
Effect of β-glucuronidase treatment on luminal amounts [3]: did not have a significant effect
Level in luminal contents as % of the ingested amount [3, 9]: around 10%
Level in luminal contents as % of the ingested amount [3, 10]: ~30%

SMILES: C/C=C/C=C/C=C\CC/C=C/C=C/C(=O)NCC(C)C [GS, γ-sanshool]
% of ingested TU-100, Max ([1]; β-glucuronidase treatment −): 68.1%
% of ingested TU-100, Median ([1]; β-glucuronidase treatment −): 4.1%

Now from value to molecule, other results behind:

% of ingested TU-100, Median ([1]; β-glucuronidase treatment −): B.L.Q
AUC [2, 6]: 0.974 ± 0.839 ng·h/mL
AUC(0-t) [2, 6]: 0.974 ± 0.839 ng·h/mL
Cmax [2, 6]: 0.676 ± 0.479 ng/mL
Tmax [2, 6]: 0.466 ± 0.857 h
6G in luminal contents as % of the ingested amount ([3]; all sites, at 30 min (Fig. 3)): below 2%
Unconjugated 6G in luminal contents as % of the ingested amount ([3]; sites 3 and/or 4, after 1 h (Fig. 3)): 2–3%
AUC [4, 7]: 59.7 ± 40.4 ng·h/mL
AUC(0-t) [4, 7]: 59.7 ± 40.4 ng·h/mL
Cmax [4, 7]: 38.3 ± 31.8 ng/mL
Tmax [4, 7]: 1.31 ± 1.8 h
half-life [4, 7]: 1.79 h
Peak concentration of 6G and its conjugates relative to that of HAS ([4]; rat portal blood): about one-fifth
SMILES: CCCCC[C@H](O)CC(=O)CCc1ccc(O)c(OC)c1 [6G, [6]-gingerol]

% of ingested TU-100, Max ([1]; β-glucuronidase treatment +): 9.1%
% of ingested TU-100, Median ([1]; β-glucuronidase treatment +): 4.3%
% of ingested TU-100, Median ([1]; β-glucuronidase treatment −): B.L.Q
SMILES: CCCCCCCCC[C@H](O)CC(=O)CCc1ccc(O)c(OC)c1 [10G, [10]-gingerol]

% of ingested TU-100, Max ([1]; β-glucuronidase treatment +): 0.8%
% of ingested TU-100, Median ([1]; β-glucuronidase treatment +): 0.4%
% of ingested TU-100, Median ([1]; β-glucuronidase treatment −): B.L.Q
Presence of 6S and its conjugates in luminal contents ([3]; all sites, all rats, all time points (Fig. 3)): virtually absent
Portal blood levels of 6S and its conjugates relative to 6G/6G conjugates ([4]; rat portal blood): approximately one tenth
Concentrations of 6S and its conjugates in the portal blood ([4]; rat portal blood after oral TU-100): below 20 ng/mL
SMILES: CCCCC/C=C/C(=O)CCc1ccc(O)c(OC)c1 [6S, [6]-shogaol]
Isotope labels recovered in the urine [5]: about 90%

% of ingested TU-100, Max ([1]; β-glucuronidase treatment +): 3.5%
% of ingested TU-100, Median ([1]; β-glucuronidase treatment +): 0.8%
% of ingested TU-100, Median ([1]; β-glucuronidase treatment −): B.L.Q
SMILES: CCCCCCCCC/C=C/C(=O)CCc1ccc(O)c(OC)c1 [10S, [10]-shogaol]
